ChEMBL document CHEMBL1926666, “Synthesis of novel 3-cyclohexylpropanoic acid-derived nitrogen heterocyclic compounds and their evaluation for tuberculostatic activity” (Bioorg Med Chem, 2012)
Values after ≈ are worked out from the molar mass of the structure shown. Active and inactive are the calls of the source. No cut-off for these calls is given here.

Experiments:
Brevibacterium linens = assay: Antibacterial activity against Brevibacterium linens ATCC 9174 after 24 hrs by M7-A7 CLSI method; type: functional; settings: ATCC 9174, 24 h
How it was run: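 Compounds dissolved in 100% DMSO at 5 mg/mL, then 1 mg/mL in 10% DMSO; serial dilutions in broth from 100 µg/mL final. B. linens: nutrient broth 24 h at 30 °C, inoculum 1 McFarland, 24 h with compounds. P. acnes: thioglycolate broth 72 h at 33 °C, inoculum 0.5 McFarland, 72 h anaerobic with compounds. MIC = lowest concentration with no visible growth, confirmed by A655.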

[1] = tested on: Mycobacterium tuberculosis; assay: Antituberculosis activity against Mycobacterium tuberculosis H37Rv by twofold serial dilution method; type: functional
How it was run: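 Classical two-fold test-tube serial dilution in Youmans' modified Proskauer–Beck liquid medium with 10% bovine serum. Inocula from 14-day cultures. Compounds in ethylene glycol, 10 mg/mL stock, geometric dilutions in medium; 3.1, 6.2, 12.5, 25, 50 and 100 µg/mL evaluated. Incubation at 37 °C. MIC = lowest concentration inhibiting growth relative to a compound-free tube. INH, PZA and RMP served as reference drugs.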

Skin fibroblast = assay: Stimulation of type 1 collagen output in human skin fibroblasts after at 10 to 100 ug/ml after 72 hrs by ELISA; type: functional
How it was run: (§1)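 Neonatal human dermal fibroblasts in high-glucose DMEM with 5% calf serum, 3 × 10³ cells/well, 72 h compound exposure. Conditioned media assayed for type I collagen by sandwich ELISA (affinity-purified antibodies, streptavidin/avidin-HRP, ABTS, 405 nm), quantified against a purified human collagen I standard curve. Expressed as % of untreated control. MAP and bFGF (15 ng/mL) served as positive controls.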

[2] = Growth inhibition of human skin fibroblasts at 10 ug/ml after 72 hrs by MTT assay; parameters: species or system Skin fibroblast; settings: read-out: GI
How it was run: (§2)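 Neonatal human dermal fibroblasts in high-glucose DMEM with 5% cosmic calf serum, seeded 3 × 10³ cells/well and exposed to compounds for 72 h. MTT then added for 2.5 h; formazan solubilised in isopropanol and read at 550 nm; signal proportional to cell number.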

[3] = Growth inhibition of human skin fibroblasts at 100 ug/ml after 72 hrs by MTT assay; parameters: species or system Skin fibroblast; settings: read-out: GI; how it was run: as §2
[4] = Stimulation of type 1 collagen output in human skin fibroblasts after at 100 ug/ml after 72 hrs by ELISA relative to control; type: functional, Skin fibroblast; how it was run: as §1

| SMILES | MIC (Brevibacterium linens) [µg/mL] | MIC [1] [µg/mL] | Activity (Skin fibroblast) | inhibition at 72 h, 10 ug/ml [2] [%] | inhibition at 72 h, 100 ug/ml [3] [%] | Activity [4] [%] |
| --- | --- | --- | --- | --- | --- | --- |
| S=c1[nH]nc(CCC2CCCCC2)o1 | > 100 | 25 (≈ 118 µM) | inactive |  |  |  |
| c1ccc2nc3cc4[nH]c(CCC5CCCCC5)nc4cc3nc2c1 | > 100 | 3.1 (≈ 9.38 µM) | inactive | 0 | 11 |  |
| O=C(CCC1CCCCC1)NN=C1SCCS1 | > 100 | 50 (≈ 184 µM) | inactive |  |  |  |
| O=C(CCC1CCCCC1)NNC(=S)NC1CCCCC1 | > 100 | 50 (≈ 161 µM) | inactive |  |  |  |
| CNC(=S)NNC(=O)CCC1CCCCC1 | > 100 | 50 (≈ 205 µM) | inactive |  |  |  |
| CC1(C)CNc2nnc(CCC3CCCCC3)n2C1 | > 100 | 50 (≈ 191 µM) | inactive |  |  |  |
| O=C(CCC1CCCCC1)NNC(=S)Nc1ccc(Cl)cc1 | > 100 | 50 (≈ 147 µM) | inactive |  |  |  |
| c1cnc2[nH]c(CCC3CCCCC3)nc2c1 | > 100 | 25 (≈ 109 µM) | inactive | 0 | 41 |  |
| S=c1[nH]nc(CCC2CCCCC2)n1C1CCCCC1 | > 100 | 50 (≈ 170 µM) | inactive |  |  |  |
| CSC(=S)NNC(=O)CCC1CCCCC1 | > 100 | 50 (≈ 192 µM) | inactive |  |  |  |
| C=CCn1c(CCC2CCCCC2)n[nH]c1=S | > 100 | 50 (≈ 199 µM) | inactive |  |  |  |
| Cl.Cl.c1cc2nc(CCC3CCCCC3)[nH]c2cn1 | > 100 | 25 | inactive | 0 | 0 |  |
| CSC(=NNC(=O)CCC1CCCCC1)SC | > 100 | 50 (≈ 182 µM) | inactive |  |  |  |
| NC(=O)c1cnccn1 [PYRAZINAMIDE] |  | 25 (≈ 203 µM) |  |  |  |  |
| S=c1[nH]nc(CCC2CCCCC2)[nH]1 | > 100 | 50 (≈ 237 µM) | inactive |  |  |  |
| Brc1cnc2[nH]c(CCC3CCCCC3)nc2c1 | > 100 | 6.5 (≈ 21.1 µM) | inactive | 17 | 100 |  |
| S=c1[nH]nc(CCC2CCCCC2)n1-c1ccc(Cl)cc1 | > 100 | 50 (≈ 155 µM) | inactive |  |  |  |
| NNC(=O)c1ccncc1 [ISONIAZID] |  | 0.5 (≈ 3.65 µM) |  |  |  |  |
| C=CCNC(=S)NNC(=O)CCC1CCCCC1 | > 100 | 50 (≈ 186 µM) | inactive |  |  |  |
| O=[N+]([O-])c1cc(Cl)cc2[nH]c(CCC3CCCCC3)nc12 | > 100 | 12.5 (≈ 40.6 µM) |  | 0 | 18 | 166 |
| c1ccc2c(c1)ccc1nc(CCC3CCCCC3)[nH]c12 | > 100 | 1.5 (≈ 5.39 µM) | inactive | 16 | 74 |  |
| CO[C@H]1/C=C/O[C@@]2(C)Oc3c(C)c(O)c4c(O)c(c(/C=N/N5CCN(C)CC5)c(O)c4c3C2=O)NC(=O)/C(C)=C\C=C\[C@H](C)[C@H](O)[C@@H](C)[C@@H](O)[C@@H](C)[C@H](OC(C)=O)[C@@H]1C [RIFAMPIN] |  | 1.2 (≈ 1.46 µM) |  |  |  |  |
| Cn1c(CCC2CCCCC2)n[nH]c1=S | > 100 | 50 (≈ 222 µM) | inactive |  |  |  |
